The text below walks through data of ChEMBL document CHEMBL1154670, “Azaindole hydroxamic acids are potent HIV-1 integrase inhibitors” (J Med Chem, 2009).

The structures appear in SMILES notation.

Data set [1] deals with Human immunodeficiency virus type 1 integrase (Human immunodeficiency virus 1, UniProt Q7ZJM1). Description: Inhibition of HIV1 integrase expressed in Escherichia coli assessed as strand transfer activity by scintillation proximity assay. The method in brief: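 His6-tagged full-length HIV-1 IN (mutant) was preincubated 15 min at 22 °C with biotinylated U5 LTR donor DNA on streptavidin SPA beads, then [3H]-thymidine target DNA was added. Final: 2 pmol donor, 246 nM IN, 50 nM target, pH 7.2 MOPS, 4 mM MgCl2, 1% DMSO. Ran 50 min at 37 °C, stopped with EDTA/NaOH/CsCl, quench-corrected counts. IC50 from 4-parameter logistic fit, 2-3 replicates per concentration.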
Sequence of Human immunodeficiency virus type 1 integrase (Q7ZJM1 whole entry): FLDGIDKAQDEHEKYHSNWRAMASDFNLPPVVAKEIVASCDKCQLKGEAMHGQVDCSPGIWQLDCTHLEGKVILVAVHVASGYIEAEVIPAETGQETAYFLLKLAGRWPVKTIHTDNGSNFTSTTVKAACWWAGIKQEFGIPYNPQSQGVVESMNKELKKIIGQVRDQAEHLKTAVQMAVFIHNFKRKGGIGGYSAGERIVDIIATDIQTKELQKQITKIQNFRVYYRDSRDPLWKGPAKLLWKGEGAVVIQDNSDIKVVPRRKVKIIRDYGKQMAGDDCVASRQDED

The subject of data set [2] is Human immunodeficiency virus 1. Description: Antiviral activity against HIV1 RF in human CEM-SS cells assessed inhibition of virus-induced cytopathic effect by XTT assay. The data set is classed as functional, organism-based. To be noted: Human immunodeficiency virus 1, RF. The method in brief:
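CEM-SS cells (2×10^4/well) were infected with HIV-1 RF at an MOI giving 90% cell death by day 6. Compounds, in half-log dilutions with ≥2 replicate wells, were added at seeding before infection. On day 6, XTT/phenazine methosulfate was added for 4 h and read at A450. EC50 is the concentration restoring formazan to 50% of uninfected, compound-free cells.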

Data set [3] can be described thus: Cytotoxicity against human CEM-SS cells by XTT assay. The data set is classed as cell-based. The method, boiled down: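 Uninfected CEM-SS cells (2×10^4/well) were exposed for 6 days to half-log compound dilutions (≥2 replicate wells) added at seeding. Viability was read by XTT formazan (4 h, A450). CC50 was derived from the drop in formazan versus uninfected, compound-free cells.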

A short description of data set [4]: Metabolic stability in human hepatocytes assessed as extraction ratio after 4 hrs. Type of data set: ADME, cell-based, Hepatocyte.
A short description of data set [5]: Metabolic stability in human liver microsomes assessed as extraction ratio after 4 hrs in presence of NADPH. The data set is classed as ADME, Microsome.
Data set [6] is described as follows: Mutagenic activity in Salmonella Typhimurium TA100 by Biolum Ames test. Type of data set: toxicity. Particulars: salmonella enterica subsp. enterica serovar typhimurium.
Data set [7] can be described thus: Mutagenic activity in Salmonella Typhimurium TA98 by Biolum Ames test. The data set is classed as toxicity. Particulars: salmonella enterica subsp. enterica serovar typhimurium.
Data set [8] in a line: Mutagenic activity in Salmonella Typhimurium TA100 by Biolum Ames test in presence of metabolizing enzyme. The data set is classed as toxicity. To be noted: salmonella enterica subsp. enterica serovar typhimurium.
The nature of data set [9]: Mutagenic activity in Salmonella Typhimurium TA98 by Biolum Ames test in presence of metabolizing enzyme. The data set is classed as toxicity. To be noted: salmonella enterica subsp. enterica serovar typhimurium.

As for `O=C(O)c1cc2ccn(Cc3cccc(Cl)c3Cl)c2cn1`, in data set [1], the IC50 is 5.42 µM.
For `O=C(NO)c1cc2ccn(Cc3cccc(Cl)c3Cl)c2cn1`, the IC50 in [1] is 0.442 µM. In [2], a half-maximal effect (EC50) was put at 0.035 µM. The compound further yielded a CC50 in data set [3] greater than 320 µM.
As for `CC(C)N(O)C(=O)c1cc2ccn(Cc3ccc(F)cc3)c2cn1`, the IC50 in data set [1] came out at 8 µM. Moreover, the response in data set [2] was half-maximal at 3.5 µM (EC50). In data set [3], this compound displayed a CC50 of 36 µM. The hepatic extraction ratio at 4 h in data set [4] was found to be 0.93.
For `O=C(NO)c1cc2ccn(Cc3cccc(Cl)c3F)c2cn1`, the IC50 in data set [1] came to 0.102 µM. This compound also came in with an EC50 in data set [2] of 0.008 µM. Further, the CC50 in data set [3] was greater than 320 µM.
For `O=C(NO)c1cc2ccn(Cc3c(F)ccc(Cl)c3F)c2cn1`, the IC50 in data set [1] is 0.131 µM. Also, the EC50 in data set [2] is 0.007 µM. The compound also gave a CC50 in [3] greater than 1 µM.
Turning to `O=C(O)c1cc2ccn(Cc3cc(Cl)cs3)c2cn1`, the 50% inhibitory concentration (IC50) in data set [1] came to 3.2 µM.
Consider `O=C(NO)c1cc2ccn(Cc3cccc(CO)n3)c2cn1`, for which the IC50 in [1] stood at 5.73 µM. This compound also registered an EC50 in data set [2] of 0.73 µM. The half-maximal cytotoxic concentration (CC50) in data set [3] was greater than 10 µM.
As for `CONC(=O)c1cc2ccn(Cc3ccc(F)cc3F)c2cn1`, in data set [1], the IC50 was determined as 0.356 µM. In data set [2], this compound yielded an EC50 of 0.021 µM. In addition, in data set [3], the cytotoxic concentration (CC50) was greater than 320 µM. Moreover, the hepatic extraction ratio at 4 h in data set [5] is 0.68; in data set [4], 1.
Regarding `O=C(NO)c1cc2ccn(Cc3ccc(F)cc3)c2cn1`, the IC50 in [1] is 0.137 µM. Also, it took 0.009 µM to reach a half-maximal effect in data set [2] (EC50). In addition, the 50% cytotoxic concentration (CC50) in data set [3] came out at 159 µM. Moreover, the hepatic extraction ratio at 4 h in data set [4] came out at 0.92.
Regarding `N#Cc1cc(F)ccc1Cn1ccc2cc(C(=O)NO)ncc21`, in data set [1], the IC50 was found to be 0.812 µM. Also, the EC50 in [2] turned out to be 0.12 µM. Also, the CC50 in data set [3] was greater than 10 µM.
The matching figures for `N#Cc1ccc(Cn2ccc3cc(C(=O)NO)ncc32)cc1`: greater than 10 µM, 1.2 µM and greater than 10 µM.
Regarding `NC(=O)c1cc(F)ccc1Cn1ccc2cc(C(=O)NO)ncc21`, the IC50 in data set [1] was found to be 1.3 µM. The compound further gave a concentration for a half-maximal effect (EC50) in data set [2] of 0.055 µM. This compound also returned a half-maximal cytotoxic concentration (CC50) in data set [3] greater than 10 µM.
Consider `O=C(c1cc2ccn(Cc3ccc(F)cc3)c2cn1)N(O)Cc1ccccc1`, for which the IC50 in data set [1] came to 23 µM. In data set [2], this compound returned an EC50 of 0.33 µM. This compound registered a CC50 in [3] greater than 320 µM. Moreover, the hepatic extraction ratio at 4 h in data set [4] worked out at 1.
Take `CN(O)C(=O)c1cc2ccn(Cc3ccc(F)cc3)c2cn1`: the IC50 in [1] is 0.25 µM. Besides, the CC50 in [3] was found to be 200 µM.
As to `O=C(O)c1cc2ccn(Cc3ccccc3F)c2cn1`, in data set [1], the IC50 was greater than 50 µM.
Turning to `O=C(O)c1cc2ccn(Cc3ccc(F)cc3F)c2cn1`, the half-inhibitory concentration (IC50) in [1] came to 3.5 µM.
Take `NC(=O)c1cccc(Cn2ccc3cc(C(=O)NO)ncc32)c1`: the half-inhibitory concentration (IC50) in data set [1] came out at 1.72 µM. This compound also displayed an EC50 in [2] of 0.53 µM. Moreover, the CC50 in [3] was greater than 10 µM.
Regarding `O=C(O)c1cc2ccn(Cc3cccc(Cl)c3F)c2cn1`, the IC50 in data set [1] was determined as 0.95 µM.
On the same count and under the same terms, then `O=C(O)c1cc2ccn(Cc3c(F)cc(Cl)cc3F)c2cn1`, with 1.19 µM; and `O=C(O)c1cc2ccn(Cc3ccc(F)c(F)c3F)c2cn1`, with 3.69 µM.
Consider `CON(C)C(=O)c1cc2ccn(Cc3ccc(F)cc3F)c2cn1`, for which the IC50 in [1] was greater than 50 µM. This compound also yielded an EC50 in data set [2] greater than 10 µM. For the same compound, the CC50 in data set [3] is greater than 10 µM. Moreover, the hepatic extraction ratio at 4 h in [5] and in data set [4] was 1 in each case.
With `NC(=O)c1cc(Cn2ccc3cc(C(=O)NO)ncc32)ccc1F`, the IC50 in [1] came to 0.608 µM. This compound also returned an EC50 in data set [2] of 0.058 µM. In addition, the cytotoxic concentration (CC50) in data set [3] was greater than 10 µM.
For the compound `O=C(NO)c1cc2ccn(Cc3ccc(F)cc3F)c2cn1`, the IC50 in data set [1] worked out at 0.084 µM. In addition, in data set [2], it took 0.008 µM to reach a half-maximal effect (EC50). In addition, the CC50 in data set [3] was greater than 320 µM. For the same compound, the figures for the hepatic extraction ratio at 4 h in [5] and in [4] were less than 0.26 and 0.9, respectively. For the same compound, the result in data set [6], in data set [7], in [8] and in [9] was Active.
For `O=C(NO)c1cc2ccn(Cc3ccccn3)c2cn1`, the IC50 in data set [1] was 0.779 µM. Also, the EC50 in [2] amounted to 0.088 µM. In addition, the CC50 in data set [3] was greater than 10 µM.
Turning to `CCCN(O)C(=O)c1cc2ccn(Cc3ccc(F)cc3)c2cn1`, in data set [1], the IC50 was 0.618 µM. This compound also came in with an EC50 in [2] of 0.35 µM. It took 26 µM to reach half-maximal cytotoxicity in data set [3] (CC50). In addition, the hepatic extraction ratio at 4 h in data set [4] is 0.96.
With `CC(C)CN(O)C(=O)c1cc2ccn(Cc3ccc(F)cc3)c2cn1`, in data set [1], the IC50 turned out to be 1.7 µM. This compound gave an EC50 in data set [2] of 1.4 µM. For the same compound, half-maximal cytotoxicity in data set [3] (CC50) was put at 102 µM. The hepatic extraction ratio at 4 h in [4] worked out at 0.95.
Turning to `CN(O)C(=O)c1cc2ccn(Cc3ccc(F)cc3F)c2cn1`, in data set [1], the IC50 is 0.25 µM. In data set [2], this compound displayed an EC50 of 0.032 µM. The compound also registered a CC50 in [3] of 135 µM. For the same compound, the hepatic extraction ratio at 4 h was less than 0.36 in [5] and 1 in data set [4]. For the same compound, the Activity result in data set [6], in [7], in [8] and in [9] was “Not Active” each time.
`O=C(c1cc2ccn(Cc3ccc(F)cc3)c2cn1)N(O)CCCO`: the IC50 in data set [1] worked out at 0.804 µM. In data set [2], this compound gave an EC50 of 0.3 µM. In [3], half-maximal cytotoxicity (CC50) was put at 77 µM. In addition, in data set [4], the hepatic extraction ratio at 4 h turned out to be 0.95.
In the case of `O=C(NO)c1cc2ccn(Cc3ccc(Cl)s3)c2cn1`, the IC50 in [1] was determined as 0.387 µM. Moreover, the EC50 in data set [2] worked out at 0.02 µM. For the same compound, the CC50 in data set [3] is greater than 10 µM.
`O=C(O)c1cc2ccn(Cc3ccc(F)cc3)c2cn1`: the IC50 in data set [1] came to 7.35 µM.
For the compound `NC(=O)c1ccc(Cn2ccc3cc(C(=O)NO)ncc32)cc1`, the IC50 in [1] is greater than 10 µM. The same compound registered an EC50 in data set [2] greater than 10 µM. This compound showed a CC50 in data set [3] greater than 10 µM.
Turning to `N#Cc1cccc(Cn2ccc3cc(C(=O)NO)ncc32)c1`, the IC50 in [1] is 1.62 µM. For the same compound, in [2], the EC50 came to 0.5 µM. The same compound registered a CC50 in data set [3] greater than 10 µM.
